In ChEMBL document CHEMBL2203194, “Phenolic compounds from Caesalpinia sappan heartwood and their anti-inflammatory activity” (J Nat Prod, 2012):
The source made the active and inactive calls. The rule behind the calls is not given here.

Legend:
RAW264.7 [1] = experiment: Antiinflammatory activity in mouse RAW264.7 cells assessed as inhibition of LPS-induced TNFalpha production incubated for 24 hrs by ELISA; format: functional, cell-based; settings: RAW264.7, 24 h
Method in brief: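 RAW264.7 cells (1 × 10^5 cells/well) stimulated with 1 μg/mL LPS for 24 h with test compounds; TNF-α in culture supernatant quantified by ELISA. IC50 relative to vehicle control; mean ± SD of three repeated experiments. Celastrol positive control.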

RAW264.7 [2] = experiment: Cytotoxicity against mouse RAW264.7 cells at 50 uM incubated for 24 hrs in absence of LPS by MTT assay; format: cell-based; settings: raw264.7, 24 h
Method in brief: (§1)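 RAW264.7 viability by MTT colorimetric assay after 24 h with compounds at 50 μM, with or without LPS (1 μg/mL).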

[3] = Antioxidant activity assessed as nitric oxide free radical scavenging activity by UV-visible spectroscopy; format: functional
Method in brief: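 Compounds in DMSO, made up with MeOH, mixed with 10 mM sodium nitroprusside in PBS; room temperature 150 min. Scavenging % = (control − sample)/control × 100, MeOH blank as control; ascorbic acid standard. IC50, mean ± SD of three experiments.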

RAW264.7 [4] = experiment: Antiinflammatory activity in mouse RAW264.7 cells assessed as reduction of LPS-induced IkappaBalpha degradation at 30 uM pre-treated for 30 mins before LPS challenge and measured after 15 mins by immunoblot; format: functional, cell-based
Method in brief: (§2)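 30 min pretreatment of RAW264.7 cells with compound, then LPS (1 μg/mL). Lysis in ice-cold Tris-HCl pH 7.5/NP-40 buffer with protease/phosphatase inhibitors. SDS-PAGE, PVDF transfer, skim-milk block, anti-IκB-α antibody, HRP secondary, ECL detection.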

RAW264.7 [5] = experiment: Antiinflammatory activity in mouse RAW264.7 cells assessed as reduction of LPS-induced IkappaBalpha degradation at 30 uM pre-treated for 30 mins before LPS challenge and measured after 10 mins by immunoblot; format: functional, cell-based; method in brief: as §2
RAW264.7 [6] = experiment: Effect on alpha-tubulin protein expression in mouse RAW264.7 cells up to 10 uM pre-treated for 30 mins before LPS challenge for 18 hrs by immunoblot; format: functional, cell-based
Method in brief: (§3)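 Cells pretreated 30 min with compound (0−10 μM), then LPS 1 μg/mL for 18 h. Total lysates in ice-cold Tris-HCl pH 7.5/NP-40 buffer; 50 μg protein per lane by SDS-PAGE, PVDF, skim-milk block, anti-iNOS and anti-α-tubulin antibodies, HRP secondary, ECL. iNOS densitometry normalized to α-tubulin.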

RAW264.7 [7] = experiment: Cytotoxicity against mouse RAW264.7 cells at 50 uM incubated for 24 hrs in presence of LPS by MTT assay; format: cell-based; settings: raw264.7, 24 h; method in brief: as §1
RAW264.7 [8] = experiment: Antiinflammatory activity in mouse RAW264.7 cells assessed as reduction of LPS-induced IkappaBalpha resynthesis at 30 uM pre-treated for 30 mins before LPS challenge by immunoblot; format: functional, cell-based; method in brief: as §2
RAW264.7 [9] = experiment: Antiinflammatory activity in mouse RAW264.7 cells assessed as reduction of LPS-induced iNOS protein expression pre-treated for 30 mins before LPS challenge for 18 hrs by immunoblot; format: functional, cell-based; method in brief: as §3
RAW264.7 [10] = experiment: Antiinflammatory activity in mouse RAW264.7 cells assessed as inhibition of LPS-induced nitric oxide generation incubated for 24 hrs; format: functional, cell-based; settings: RAW264.7, 24 h
Method in brief: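 Nitrite in supernatant reacted with Griess reagent (sulfanilamide/phosphoric acid plus naphthylethylenediamine), A540 read, calibrated against NaNO2 standard. IC50 versus vehicle control, mean ± SD of three experiments; celastrol positive control.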

RAW264.7 [11] = experiment: Antiinflammatory activity in mouse RAW264.7 cells assessed as reduction of LPS-induced IkappaBalpha degradation at 30 uM pre-treated for 30 mins before LPS challenge and measured after 5 mins by immunoblot; format: functional, cell-based; method in brief: as §2

| SMILES | IC50 (RAW264.7 [1]) [µM] | Activity (RAW264.7 [2]) | IC50 [3] [µM] | Activity (RAW264.7 [4]) | Activity (RAW264.7 [5]) | Activity (RAW264.7 [6]) | Activity (RAW264.7 [7]) | Activity (RAW264.7 [8]) | Activity (RAW264.7 [9]) | IC50 (RAW264.7 [10]) [µM] | Activity (RAW264.7 [11]) |
| --- | --- | --- | --- | --- | --- | --- | --- | --- | --- | --- | --- |
| COc1cc(O)c2c(=O)c(OC)c(-c3ccc(O)c(O)c3)oc2c1 | 5.8 | Non-toxic | 103 | Active | Active | inactive | Non-toxic | Active | Dose-dependent effect | 3.5 | – |
| O=C1c2ccc(O)cc2OC[C@@H]1Cc1ccc(O)c(O)c1 | – | Non-toxic | 65.3 | – | – | – | Non-toxic | – | – | 42.4 | – |
| O=C1c2ccc(O)cc2OC[C@]1(O)Cc1ccc(O)cc1 | – | Non-toxic | 117 | – | – | – | Non-toxic | – | – | > 50 | – |
| COc1ccc(-c2oc3cc(O)cc(O)c3c(=O)c2O)cc1OC | – | Non-toxic | 85.3 | – | – | – | Non-toxic | – | – | 35 | – |
| O=C1C=C[C@]23CC(COC2=C1)Cc1cc(O)c(O)cc13 | – | Non-toxic | 157 | – | – | – | Non-toxic | – | – | > 50 | – |
| O=C1/C(=C/c2ccc(O)cc2)COc2cc(O)ccc21 | – | Non-toxic | 95.5 | – | – | – | Non-toxic | – | – | > 50 | – |
| O=C1O[C@H]([C@@H](O)CO)C(O)=C1O [ASCORBIC ACID] | – | – | 0.71 | – | – | – | – | – | – | – | – |
| COc1cc(C[C@@]2(O)COc3cc(O)ccc3C2=O)ccc1O [CAESALPINIAPHENOL A] | – | Non-toxic | 103 | – | – | – | Non-toxic | – | – | > 50 | – |
| O=C1OCC=C1C[C@@]1(O)COc2cc(O)ccc2C1=O [CAESALPINIAPHENOL B] | – | Non-toxic | 95.6 | – | – | – | Non-toxic | – | – | > 50 | – |
| O=C1COc2cc(O)ccc2-c2cc(O)c(O)cc21 [CAESALPINIAPHENOL C] | – | Non-toxic | 86.2 | – | – | – | Non-toxic | – | – | > 50 | – |
| O=Cc1ccc(O)cc1O[C@H](O)c1ccc(O)c(O)c1 [CAESALPINIAPHENOL D] | > 50 | Non-toxic | 113 | – | – | inactive | Non-toxic | – | Dose-dependent effect | 12.2 | – |
| CC1=C(O)C(=O)C=C2C1=CC=C1[C@@]2(C)CC[C@@]2(C)[C@@H]3C[C@](C)(C(=O)O)CC[C@]3(C)CC[C@]12C [CELASTROL] | 0.8 | – | – | – | – | – | – | – | – | – | – |
| O=C1/C(=C/c2ccc(O)c(O)c2)COc2cc(O)ccc21 [SAPPANONE A] | 8.3 | Non-toxic | 96.6 | Active | – | inactive | Non-toxic | Active | Dose-dependent effect | 5.7 | Active |
